Experimental data reported in paper PMC3904496 (Cancer chemotherapy and pharmacology, 2012).
Read-outs that look alike come from different tables or passages of the source.

Columns and labels:
[1] = system: HIV; conditions: cited from earlier work
[2] = system: liposarcoma; conditions: cited from earlier work
[3] = Steady-state plasma pharmacokinetics, phase I trial; type: in vivo, human; conditions: for Mean peak plasma level: steady state; for AUC: po
Outline: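 Liposarcoma patients took oral test compound twice daily with food. On day 8 of cycle 1, EDTA blood was drawn predose and 0.5–8 h post-dose, iced, spun within 1 h and stored as plasma at ≤ –20 °C. Parent and active metabolite were extracted by protein precipitation/organic extraction (reserpine internal standard) and quantified by LC–MS/MS in positive-ion MRM. Non-compartmental Cmax/Tmax; linear/log trapezoidal AUC.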

[4] = system: liposarcoma; assay: Tumor response by RECIST in subjects with liposarcoma; type: in vivo, human
[5] = system: liposarcoma xenograft; conditions: murine liposarcoma xenograft; cited from earlier work
[6] = system: liposarcoma; conditions: cited from earlier work; remark: listed apart in the source
[7] = system: SREBP-1; conditions: in the absence of increased gene expression; cited from earlier work
[8] = RECIST, 20 subjects, all dose levels

For Cc1c(O)cccc1C(=O)N[C@@H](CSc1ccccc1)[C@H](O)CN1C[C@H]2CCCC[C@H]2C[C@H]1C(=O)NC(C)(C)CO [M8], the “activity in suppressing HIV replication relative to parent drug” value [1] is given as “as pharmacologically active as the parent drug”, the “anticancer activity relative to parent molecule” value [2] is given as “comparable to its parent molecule” and the “time to peak plasma concentration” value ([3]; 3,000 mg nelfinavir twice daily) is given as 4 to 6 h. The “time to peak plasma concentration” value ([3]; 4,250 mg nelfinavir twice daily) was 2 h.
For Cc1c(O)cccc1C(=O)N[C@@H](CSc1ccccc1)[C@H](O)CN1C[C@H]2CCCC[C@H]2C[C@H]1C(=O)NC(C)(C)C [nelfinavir], the “range where anticancer activity was demonstrated in vitro” value [2] is given as 5 to 10 µM, the “Mean peak plasma level” value ([3]; Level 4, 3,000 mg twice daily oral, six subjects) is given as 7.3 mg/L and the “Mean peak plasma level” value ([3]; Level 5, 4,250 mg twice daily oral, three subjects) is given as 6.3 mg/L. For the same molecule, the Tmax ([3]; human, plasma, oral, 4250 mg twice daily) was 2 h, the AUC ([3]; human, plasma, 3000 mg twice daily) was 60900 ng·h/mL and the AUC ([3]; human, plasma, 4250 mg twice daily) was 37700 ng·h/mL. The “subjects with CT partial response (PR)” value [4, 8] was 1, the “subjects with progressive disease at initial evaluation” value [4, 8] was 13 and the “subjects with reduction in tumor size, but less than a PR” value [4, 8] was 1. For the same molecule, the “clinical benefit (complete response, PR, plus SD)” value ([4]; of 20 subjects) was 30%, the “subjects with clinical benefit (complete response, PR, plus SD)” value ([4]; of 20 subjects) was 6 and the “Acute toxicity count: Blood/bone marrow, Hemoglobin” value (Course 1, Grade 1) was 3. The “Acute toxicity count: Blood/bone marrow, Leukocytes (total WBC)” value (Course 1, Grade 1) was 2, the “Acute toxicity count: Blood/bone marrow, Other” value (Course 1, Grade 1) was 1 and the “Acute toxicity count: Blood/bone marrow, Platelets” value (Course 1, Grade 1) was 1. For the same molecule, the “Acute toxicity count: Cardiac arrhythmia ventricular arrhythmia” value (Course 1, Grade 1) was 1, the “Acute toxicity count: Laboratory, Bicarbonate, serum-low” value (Course 1, Grade 1) was 1 and the “Acute toxicity count: Laboratory, Cholesterol, serum-high” value (Course 1, Grade 1) was 2. For the same molecule, the “Acute toxicity count: Laboratory, Glucose, serum-high” value (Course 1, Grade 1) was 1, the “Acute toxicity count: Laboratory, Potassium, serum-low” value (Course 1, Grade 1) was 2 and the “Acute toxicity count: Laboratory, Triglyceride, serum-high” value (Course 1, Grade 1) was 2. The “Acute toxicity count: Blood/bone marrow, Hemoglobin” value (Course 1, Grade 2) was 1, the “Acute toxicity count: Blood/bone marrow, Lymphopenia” value (Course 1, Grade 2) was 1 and the “Acute toxicity count: Laboratory, Glucose, serum-high” value (Course 1, Grade 2) was 1. The “Acute toxicity count: Laboratory, Lipase” value (Course 1, Grade 3) was 1, the “Acute toxicity count: Blood/bone marrow, Hemoglobin” value (Subsequent courses, Grade 1) was 2 and the “Acute toxicity count: Blood/bone marrow, Lymphopenia” value (Subsequent courses, Grade 1) was 1. For the same molecule, the “Acute toxicity count: Blood/bone marrow, Platelets” value (Subsequent courses, Grade 1) was 1, the “Acute toxicity count: Blood/bone marrow, Hemoglobin” value (Subsequent courses, Grade 2) was 2 and the “Acute toxicity count: Blood/bone marrow, Neutrophils” value (Subsequent courses, Grade 2) was 1. For the same molecule, the “Acute toxicity count: Blood/bone marrow, Leukocytes (total WBC)” value (human, in vivo) was 1, the “Acute toxicity count: Constitutional, Fatigue” value (human, in vivo) was 1 and the “Acute toxicity count: Constitutional, Weight loss” value (human, in vivo) was 1. The “Acute toxicity count: Dermatology/skin, Other” value (human, in vivo) was 1, the “Acute toxicity count: Dermatology/skin, Rash/desquamation” value (human, in vivo) was 1 and the “Acute toxicity count: Gastrointestinal, Anorexia” value (human, in vivo) was 1. For the same molecule, the “Acute toxicity count: Gastrointestinal, Diarrhea” value (human, in vivo) was 7, the “Acute toxicity count: Gastrointestinal, Nausea” value (human, in vivo) was 1 and the “Acute toxicity count: Gastrointestinal, Vomiting” value (human, in vivo) was 1. For the same molecule, the “Acute toxicity count: Laboratory, ALT, SGPT” value (human, in vivo) was 1, the “Acute toxicity count: Laboratory, AST, SGOT” value (human, in vivo) was 1 and the “Acute toxicity count: Laboratory, Alkaline phosphatase” value (human, in vivo) was 2. The “Acute toxicity count: Laboratory, Glucose, serum-high” value (human, in vivo) was 3, the “Acute toxicity count: Laboratory, Potassium, serum-low” value (human, in vivo) was 1 and the “Acute toxicity count: Laboratory, Triglyceride, serum-high” value (human, in vivo) was 2. For the same molecule, the “Acute toxicity count: Neurology dizziness” value (human, in vivo) was 1, the “Acute toxicity count: Pain” value (human, in vivo) was 2 and the “Acute toxicity count: Pulmonary dyspnea” value (human, in vivo) was 1. For the same molecule, the “Acute toxicity count: Pulmonary, Hypoxia” value (human, in vivo) was 1, the “Acute toxicity count: Pulmonary, Other” value (human, in vivo) was 1 and the “Acute toxicity count: Constitutional, Fatigue” value (human, in vivo, 28 days) was 1. The “Acute toxicity count: Dermatology/skin, Other” value (human, in vivo, 28 days) was 1, the “Acute toxicity count: Dermatology/skin, Rash/desquamation” value (human, in vivo, 28 days) was 1 and the “Acute toxicity count: Gastrointestinal, Diarrhea” value (human, in vivo, 28 days) was 2. The “Acute toxicity count: Gastrointestinal, Nausea” value (human, in vivo, 28 days) was 2, the “Acute toxicity count: Gastrointestinal, Vomiting” value (human, in vivo, 28 days) was 1 and the “Acute toxicity count: Hemorrhage/bleeding” value (human, in vivo, 28 days) was 1. The “Acute toxicity count: Hepatobiliary/pancreatitis” value (human, in vivo, 28 days) was 1, the “Acute toxicity count: Laboratory, ALT, SGPT” value (human, in vivo, 28 days) was 3 and the “Acute toxicity count: Laboratory, AST, SGOT” value (human, in vivo, 28 days) was 3. The “Acute toxicity count: Laboratory, Album, serum-low” value (human, in vivo, 28 days) was 1, the “Acute toxicity count: Lymphatics/limb edema” value (human, in vivo, 28 days) was 1 and the MTD (up to dose Level 5 (4,250 mg twice daily)) was “not reached”. For the same molecule, the “effect on tumor growth” value [5] was “inhibition of tumor growth”, the “potency rank among HIV PIs in clonogenic assays” value [6] was “most potent HIV PI identified” and the “precursor SREBP-1 protein expression” value [7] was “dose-dependent increase”.
